Results: ChEMBL document CHEMBL4765302, “Design, synthesis and biological evaluation of novel histone deacetylase1/2 (HDAC1/2) and cyclin-dependent Kinase2 (CDK2) dual inhibitors against malignant cancer” (Eur J Med Chem, 2020)
Activity calls are given as the source filed them. The calls are words filed in the database; no cut-off is given here.

Legend:
[1] = test system: HCT-116; test: Antiproliferative activity against human HCT-116 cells assessed as reduction in cell growth at 2 uM incubated for 72 hrs by CCK-8 assay relative to control; assay type: functional
[2] = test system: NCI-H460; test: Antiproliferative activity against human NCI-H460 cells assessed as reduction in cell growth incubated for 72 hrs by CCK-8 assay; assay type: functional, cell-based; settings: NCI-H460, 72 h
Summary of the method: (§1)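 IC50 by CCK-8 assay across five solid-tumour lines (HCT116, HepG2, H460, HeLa, A375). Run only for compounds chosen after the single-concentration screen, with CS055 and roscovitine as references.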

[3] = test system: HeLa; test: Antiproliferative activity against human HeLa cells assessed as reduction in cell growth incubated for 72 hrs by CCK-8 assay; assay type: functional, cell-based; summary of the method: as §1
[4] = test system: NCI-H460; test: Cytotoxicity against human NCI-H460 cells assessed as effect on cell morphology at 0.5 to 8 micromol incubated for 48 hrs by microscopic analysis; assay type: functional, cell-based; settings: dose 0.5-8 µmol
Summary of the method: (§2)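 Five cancer cell lines treated with compound or DMSO (0.1 %) for 48 h. Morphology inspected by light microscopy at 10× objective.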

[5] = test system: HCT-116; test: Cytotoxicity against human HCT-116 cells assessed as effect on cell morphology at 0.5 to 8 micromol incubated for 48 hrs by microscopic analysis; assay type: functional, cell-based; settings: dose 0.5-8 µmol; summary of the method: as §2
[6] = test system: HeLa; test: Cytotoxicity against human HeLa cells assessed as effect on cell morphology at 0.5 to 8 micromol incubated for 48 hrs by microscopic analysis; assay type: functional, cell-based; settings: dose 0.5-8 µmol; summary of the method: as §2
[7] = test system: NCI-H460; test: Antimigratory activity against human NCI-H460 cells assessed as inhibition of migration at 0.5 uM incubated for 48 hrs by microscopic based wound healing test; assay type: functional, cell-based
Summary of the method: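 Scratch (wound-healing) migration assay in A375 and H460 cells seeded in 12-well plates. Cells exposed to compound, CS055, roscovitine or DMSO blank for 48 h. At least two independent experiments.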

[8] = test system: A-375; test: Induction of cell cycle arrest in human A-375 cells assessed as G2/M phase at 0.5 uM incubated for 24 hrs by PI staining based flow cytometry (reference value: 13.7 %); assay type: functional
Summary of the method: (§3)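 Treatment at 2, 1 and 0.5 μM for 24 h, alongside CS055 and roscovitine, against a DMSO (0.1 %) blank. Cells then stained with propidium iodide and analyzed by flow cytometry.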

[9] = test system: HCT-116; test: Induction of cell cycle arrest in human HCT-116 cells assessed as G2/M phase at 0.5 uM incubated for 24 hrs by PI staining based flow cytometry (reference value: 27.46 %); assay type: functional; summary of the method: as §3
[10] = test system: A-375; test: Induction of apoptosis in human A-375 cells assessed as viable cells at 2 uM incubated for 48 hrs by annexin V-FITC and PI staining based flow cytometry (reference value: 96.3 %); assay type: functional; settings: read-out: Activity
[11] = test system: A-375; test: Induction of apoptosis in human A-375 cells assessed as viable cells at 0.5 uM incubated for 48 hrs by annexin V-FITC and PI staining based flow cytometry (reference value: 96.3 %); assay type: functional; settings: read-out: Activity
[12] = test system: A-375; test: Induction of apoptosis in human A-375 cells assessed as late apoptotic cells at 0.5 uM incubated for 48 hrs by annexin V-FITC and PI staining based flow cytometry (reference value: 2.24 %); assay type: functional
[13] = test system: HCT-116; test: Induction of apoptosis in human HCT-116 cells assessed as viable cells at 2 uM incubated for 48 hrs by annexin V-FITC and PI staining based flow cytometry (reference value: 93.9 %); assay type: functional; settings: read-out: Activity
[14] = test system: HCT-116; test: Induction of apoptosis in human HCT-116 cells assessed as late apoptotic cells at 1 uM incubated for 48 hrs by annexin V-FITC and PI staining based flow cytometry (reference value: 1.88 %); assay type: functional
[15] = test system: HCT-116; test: Induction of apoptosis in human HCT-116 cells assessed as necrotic cells at 1 uM incubated for 48 hrs by annexin V-FITC and PI staining based flow cytometry (reference value: 0.124 %); assay type: functional
[16] = test system: HCT-116; test: Induction of apoptosis in human HCT-116 cells assessed as early apoptotic cells at 0.5 uM incubated for 48 hrs by annexin V-FITC and PI staining based flow cytometry (reference value: 4.14 %); assay type: functional
[17] = test system: HCT-116; test: Induction of apoptosis in human HCT-116 cells assessed as late apoptotic cells at 0.5 uM incubated for 48 hrs by annexin V-FITC and PI staining based flow cytometry (reference value: 1.88 %); assay type: functional
[18] = test system: HCT-116; test: Induction of apoptosis in human HCT-116 cells assessed as necrotic cells at 0.5 uM incubated for 48 hrs by annexin V-FITC and PI staining based flow cytometry (reference value: 0.124 %); assay type: functional
[19] = test system: NCI-H460; test: Induction of apoptosis in human NCI-H460 cells assessed as early apoptotic cells at 1 uM incubated for 48 hrs by annexin V-FITC and PI staining based flow cytometry (reference value: 2.88 %); assay type: functional
[20] = test system: NCI-H460; test: Induction of apoptosis in human NCI-H460 cells assessed as late apoptotic cells at 1 uM incubated for 48 hrs by annexin V-FITC and PI staining based flow cytometry (reference value: 6.11 %); assay type: functional
[21] = test system: NCI-H460; test: Induction of apoptosis in human NCI-H460 cells assessed as early apoptotic cells at 0.5 uM incubated for 48 hrs by annexin V-FITC and PI staining based flow cytometry (reference value: 2.88 %); assay type: functional
[22] = test system: HeLa; test: Induction of apoptosis in human HeLa cells assessed as early apoptotic cells at 1 uM incubated for 48 hrs by annexin V-FITC and PI staining based flow cytometry (reference value: 0.528 %); assay type: functional
[23] = test system: HeLa; test: Induction of apoptosis in human HeLa cells assessed as late apoptotic cells at 1 uM incubated for 48 hrs by annexin V-FITC and PI staining based flow cytometry (reference value: 0.870 %); assay type: functional
[24] = test system: HeLa; test: Induction of apoptosis in human HeLa cells assessed as necrotic cells at 1 uM incubated for 48 hrs by annexin V-FITC and PI staining based flow cytometry (reference value: 0.124 %); assay type: functional
[25] = test system: HeLa; test: Induction of apoptosis in human HeLa cells assessed as late apoptotic cells at 0.5 uM incubated for 48 hrs by annexin V-FITC and PI staining based flow cytometry (reference value: 0.870 %); assay type: functional
[26] = test system: NCI-H460; test: Induction of apoptosis in human NCI-H460 cells assessed as necrotic cells incubated for 48 hrs by annexin V-FITC and PI staining based flow cytometry; assay type: functional, cell-based; settings: dose 0.5-2 µM
[27] = test system: HCT-116; test: Induction of apoptosis in human HCT-116 cells assessed as necrotic cells incubated for 48 hrs by annexin V-FITC and PI staining based flow cytometry; assay type: functional, cell-based; settings: dose 0.5-2 µM
[28] = molecular target: Cyclin-dependent kinase 2 (Homo sapiens) (UniProt P24941); test: Inhibition of CDK2 in human A-375 cells at 1 uM incubated for 12 hrs by DAPI and immunofluorescence staining based confocal microscopic analysis; assay type: cell-based
[29] = test system: A-375; test: Induction of ROS accumulation in human A-375 cells at 1 uM incubated for 24 hrs by DCFH-DA staining based confocal microscopic analysis; assay type: functional, cell-based
Summary of the method: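 A375 cells treated at 1 µM or with DMSO blank for 24 h. Intracellular ROS detected with the fluorescent dye DCFH-DA.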

[30] = AUC (0 to t) in ICR mouse at 4 mg/kg, iv measured upto 24 hrs by LC-MS/MS analysis; assay type: ADME, organism-based; design: route intravenous, dose 4 mg/kg, time <=24; settings: in vivo
Summary of the method: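 Male ICR mice (N=9). Single dose, either 4 mg/kg intravenous or 20 mg/kg intraperitoneal. Parameters derived: T1/2, Tmax, Cmax, AUC0-t, MRT0-t and CL, with F for the intraperitoneal arm.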

`Cc1ccc(Nc2nc(Cl)nc3c2ncn3Cc2ccc(C(=O)Nc3ccccc3N)cc2)cc1` showed an inhibition at 2 µM [1] of 76.3%, an IC50 [2] of 1590 nM and an IC50 [3] of 1050 nM. For the same molecule, the Activity [4] was “Active”, the Activity [5] was “Active” and the Activity [6] was “Active”. The inhibition [7] was “Active”, the Activity [8] was 57.03% and the Activity [9] was 76.99%. The viability at 2 µM [10] was 7.6%, the viability at 0.5 µM [11] was 16.4% and the Activity [12] was 72.2%. The viability at 2 µM [13] was 9.72%, the Activity [14] was 14% and the Activity [15] was 0.65%. The Activity [16] was 60.7%, the Activity [17] was 16.6% and the Activity [18] was 1.37%. For the same molecule, the Activity [19] was 18.6%, the Activity [20] was 17.5% and the Activity [21] was 6.74%. It also gave an Activity [22] of 5.85%, an Activity [23] of 8.63% and an Activity [24] of 0.363%. The Activity [25] was 5.47%, the Activity [26] was “Dose-dependent effect” and the Activity [27] was “Dose-dependent effect”. For the same molecule, the inhibition [28] was “Active”, the Activity [29] was “Active” and the AUC(0-t) at 24 h [30] was 2850 ng·h/mL.
